In data set [1] the test system is Mus musculus. As to the kind of experiment: Toxicity in mouse xenografted with human U87MG cells assessed as death at 15 mg/kg, ip administered as q3w/14 days regime. The conditions noted are these: in vivo, 336 h. It counts as organism-based, U-87MG ATCC.
The test system of data set [2] is Mus musculus. Briefly: Toxicity in mouse xenografted with human U87MG cells assessed as change in body weight at 15 mg/kg, ip administered as q3w/14 days regime (reference value: 23.12%). It counts as organism-based, U-87MG ATCC. The conditions noted are these: in vivo, 336 h. In general terms: A xenograft is tissue or cells of one species grown in another, often human tumour cells in immunodeficient mice.

A short description of data set [3]: Antitumor activity against human U87MG cells xenografted in mouse assessed as tumor volume at 15 mg/kg, ip administered as q3w/14 days regime relative to control. It counts as functional, U-87MG ATCC. In outline: (§1)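 Mice bearing U87MG xenografts randomised at about 130 mm3 tumour volume (n = 12 control, n = 6 per treatment); dosing i.p. three times a week to end of study (q3w/14). Read-out is relative tumour volume (RTV), with T/C (%) versus untreated control; significance by Student's t-test.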

Data set [4] deals with MCF7. As to the kind of experiment: Retention time in human MCF7 cells at 10^-5 M by HPLC analysis. The format is ADME, cell-based. The conditions noted are these: mcf7, 10 µM. In outline:
(§2)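 MCF-7 cells exposed to 10^-5 M prodrug for 2 days; culture medium collected, centrifuged to remove cells, diluted to fixed volume and analysed by HPLC. Prodrug and SN-38 identified by retention time; relative amounts taken from chromatographic peak areas.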

The nature of data set [5]: Cytotoxicity against human HCT15 cells assessed as growth inhibition after 72 hrs by SRB assay. It counts as functional, cell-based. The conditions noted are these: HCT-15, 72 h. In outline:
(§3)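 Cells from ATCC, 6,000–10,000 per well, treated in triplicate with graded concentrations for 72 h at 37 °C. Growth inhibition read by sulforhodamine B staining; IC50 taken from dose–response curves.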

The next data set relates to HT-29. Briefly: Cytotoxicity against human HT-29 cells assessed as growth inhibition after 72 hrs by SRB assay. The conditions noted are these: HT-29, 72 h. It counts as functional, cell-based. In outline: as §3
(In general: In SRB staining, fixed cells bind dye roughly in proportion to their protein.)

In another data set the test system is MDA-MB-231. As to the kind of experiment: Cytotoxicity against human MDA-MB-231 cells assessed as growth inhibition after 72 hrs by SRB assay. It counts as functional, cell-based. The conditions noted are these: MDA-MB-231, 72 h. Summed up: as §3
Data set [6] concerns MCF7. Briefly: Cytotoxicity against human MCF7 cells assessed as growth inhibition after 72 hrs by SRB assay. It counts as functional, cell-based. The conditions noted are these: MCF7, 72 h. In outline: as §3
Data set [7] can be described thus: Cytotoxicity against human U87MG cells assessed as growth inhibition after 72 hrs by SRB assay. The format is functional, cell-based, U-87MG ATCC. The note with it: U-87 MG. In outline: as §3
For another data set, the system named is U-251. As to the kind of experiment: Cytotoxicity against human U251 cells assessed as growth inhibition after 72 hrs by SRB assay. The format is functional, cell-based. The note with it: U-251, 72 h. In outline: as §3
A short description of data set [8]: Antitumor activity against human U87MG cells xenografted in mouse assessed as tumor volume at 0.5 mg/kg, ip administered as q3w/14 days regime relative to control. It counts as functional, U-87MG ATCC. Summed up: as §1
Data set [9] has as its system Mus musculus. Briefly: Toxicity in mouse xenografted with human U87MG cells assessed as overt signs of symptoms at 2 mg/kg, ip administered as q3w/14 days regime. The conditions noted are these: in vivo, 336 h. It counts as organism-based, U-87MG ATCC.
Data set [10] relates to Mus musculus. As to the kind of experiment: Toxicity in mouse xenografted with human U87MG cells assessed as anaphylactic reaction at 2 mg/kg, ip administered as q3w/14 days regime. The format is organism-based, U-87MG ATCC. The conditions noted are these: in vivo, 336 h.
The nature of data set [11]: Prodrug activation in pH 7.4 phosphate buffer assessed as H2O2-mediated SN38 release incubated for 8 hrs by HPLC analysis. The conditions noted are these: pH 7.4, 8 h. In outline:
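Prodrug (1 mM) in phosphate buffer pH 7.4 with H2O2 at 0.5–10 mM final, 37 °C for 8 h. Quenched with equal volume of 50 mM sodium thiosulfate; SN-38 release quantified by HPLC.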

Data set [12] deals with MCF7. Briefly: Drug level in human MCF7 cells at 10^-5 M after 2 days by HPLC analysis. The format is ADME, cell-based. The conditions noted are these: mcf7, 48 h, 10 µM. Summed up: as §2
For data set [13], the target named is T1, DNA topoisomerase 1 (Homo sapiens) (UniProt P11387).
T1 sequence (whole entry): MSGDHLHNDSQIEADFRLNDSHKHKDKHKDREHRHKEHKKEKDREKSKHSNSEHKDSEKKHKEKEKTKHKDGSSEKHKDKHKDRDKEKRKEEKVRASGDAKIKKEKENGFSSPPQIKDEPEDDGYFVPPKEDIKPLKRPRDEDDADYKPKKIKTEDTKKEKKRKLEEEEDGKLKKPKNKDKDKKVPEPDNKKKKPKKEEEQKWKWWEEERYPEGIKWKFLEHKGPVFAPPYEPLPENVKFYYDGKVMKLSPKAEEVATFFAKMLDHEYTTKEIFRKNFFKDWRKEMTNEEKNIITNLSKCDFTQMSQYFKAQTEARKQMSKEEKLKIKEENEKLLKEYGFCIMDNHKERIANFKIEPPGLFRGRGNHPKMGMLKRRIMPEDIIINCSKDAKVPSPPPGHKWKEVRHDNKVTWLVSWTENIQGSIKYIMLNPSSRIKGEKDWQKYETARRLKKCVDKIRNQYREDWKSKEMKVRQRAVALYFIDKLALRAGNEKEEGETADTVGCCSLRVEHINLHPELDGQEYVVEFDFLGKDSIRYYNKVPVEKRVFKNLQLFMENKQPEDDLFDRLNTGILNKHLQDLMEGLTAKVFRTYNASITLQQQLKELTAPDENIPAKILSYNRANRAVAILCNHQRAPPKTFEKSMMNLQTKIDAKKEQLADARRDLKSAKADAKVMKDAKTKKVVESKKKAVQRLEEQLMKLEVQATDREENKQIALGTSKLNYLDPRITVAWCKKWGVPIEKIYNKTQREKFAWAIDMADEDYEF
Briefly: Inhibition of topoisomerase 1 (unknown origin) assessed as reduction in enzyme-mediated relaxation of supercoiled pBR322 DNA at 100 uM after 30 mins by agarose gel electrophoresis.

The test system of data set [14] is Mus musculus. As to the kind of experiment: Toxicity in mouse xenografted with human U87MG cells assessed as death at 2 mg/kg, ip administered as q3w/14 days regime. The format is organism-based, U-87MG ATCC. The note with it: in vivo, 336 h.
Data set [15] concerns Mus musculus. Briefly: Toxicity in mouse xenografted with human U87MG cells assessed as death at 0.5 mg/kg, ip administered as q3w/14 days regime. It counts as organism-based, U-87MG ATCC. The conditions noted are these: in vivo, 336 h.
The test system of data set [16] is Mus musculus. As to the kind of experiment: Toxicity in mouse xenografted with human U87MG cells assessed as change in body weight at 2 mg/kg, ip administered as q3w/14 days regime (reference value: 23.12%). The format is organism-based, U-87MG ATCC. The note with it: in vivo, 336 h.
Data set [17] has as its system Mus musculus. As to the kind of experiment: Toxicity in mouse xenografted with human U87MG cells assessed as change in body weight at 0.5 mg/kg, ip administered as q3w/14 days regime (reference value: 23.12%). It counts as organism-based, U-87MG ATCC. The conditions noted are these: in vivo, 336 h.
Data set [18] is described as follows: Antitumor activity against human U87MG cells xenografted in mouse assessed as tumor volume at 2 mg/kg, ip administered as q3w/14 days regime relative to control. The format is functional, U-87MG ATCC. Summed up:
as §1

Active and inactive are the calls of the source. The rule behind the calls is not given here.

The term T/C denotes the ratio of treated to control. With `CCc1c2c(nc3ccc(B4OC(C)(C)C(C)(C)O4)cc13)-c1cc3c(c(=O)n1C2)COC(=O)[C@]3(O)CC`, the Activity result in the data set on Mus musculus [1] is “Non-toxic”; in the data set with Mus musculus [2] it was 15.88%. Besides, in data set [3], the T/C is given as 8.39%.

A word on the IC50: it is the concentration needed to halve the response being measured. On to `CCc1c2c(nc3ccc(O)cc13)-c1cc3c(c(=O)n1C2)COC(=O)[C@]3(O)CC` [7-ETHYL-10-HYDROXYCAMPTOTHECIN], for which the Retention_time with MCF7 [4] is recorded as 8.85 min. Also, the IC50 stood at 8 nM in data set [5]; 54 nM in the data set with HT-29; 1970 nM in the data set on MDA-MB-231; 515 nM in the data set with MCF7 [6]; 30 nM in data set [7]; 21 nM in the data set on U-251.

Consider `CCc1c2c(nc3ccc(B(O)O)cc13)-c1cc3c(c(=O)n1C2)COC(=O)[C@]3(O)CC`, for which the figures for the T/C in data set [8] and in data set [18] were 105.99% and 28.1%, respectively. Besides, the Activity result is reported as “Non-toxic” in the data set with Mus musculus [9]; “Non-toxic” with Mus musculus [10]; “Non-toxic” with Mus musculus [14]; “Non-toxic” in the data set with Mus musculus [15]; 2.11% in the data set with Mus musculus [16]; 12.69% in the data set with Mus musculus [17]. The Drug metabolism entry in [11] is “Dose-dependent effect”. In the data set with MCF7 [4], the Retention_time stood at 12.87 min. The compound further showed a Drug uptake with MCF7 [12] of 59%. Also, the IC50 in data set [5] was found to be 18 nM; in the data set on HT-29 it was 47 nM; with MDA-MB-231 it was 4280 nM; with MCF7 [6] it was 628 nM; in data set [7], 47 nM; with U-251, 36 nM. In addition, the inhibition result in data set [13] is “Active”.

(Values after ChEMBL document CHEMBL3792343, “10-Boronic acid substituted camptothecin as prodrug of SN-38” (Eur J Med Chem, 2016).)
